A short description of data set [1]: Antiproliferative activity against bovine BAEC cells after 4 days by coulter counter method. The data set is classed as functional, cell-based. Particulars: Bos taurus, 96 h.
Data set [2] can be described thus: Cytotoxicity against human HMEC1 cells at 100 uM after 3 days by coulter counter method. It counts as cell-based. Particulars: hmec-1, 72 h. In short, it runs like this: (§1)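 Cells seeded at 10,000 cells per cm2; after 16 h, fresh medium with test compound added. Cells trypsinized and counted with a Coulter counter on day 4 (BAEC, HeLa, MCF-7) or day 7 (HMEC-1). Cytotoxicity (cell death) was judged after 3 days in culture. HMEC-1 grown in EGM-2 with supplements and growth factors.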

Data set [3] deals with MCF7. The experiment in a line: Antiproliferative activity against human MCF7 cells after 4 days by coulter counter method. The data set is classed as functional, cell-based. Particulars: MCF7, 96 h.
The subject of data set [4] is MCF7. As to the kind of experiment: Cytotoxicity against human MCF7 cells at 30 uM after 3 days by coulter counter method. Particulars: mcf7, 72 h. The data set is classed as cell-based. The procedure, abridged:
as §1

Data set [5] can be described thus: Cytotoxicity against bovine BAEC cells at 100 uM after 3 days by coulter counter method. As to conditions: cattle, 72 h. It counts as cell-based, Bos taurus. The procedure, abridged:
as §1

The test system of data set [6] is HeLa. The experiment in a line: Cytotoxicity against human HeLa cells at 30 uM after 3 days by coulter counter method. It counts as cell-based. As to conditions: 72 h. The procedure, abridged: as §1
Data set [7] can be described thus: Cytotoxicity against human HMEC1 cells at 30 uM after 3 days by coulter counter method. The data set is classed as cell-based. As to conditions: hmec-1, 72 h. The procedure, abridged:
as §1

Data set [8] relates to HeLa. The experiment in a line: Cytotoxicity against human HeLa cells at 100 uM after 3 days by coulter counter method. It counts as cell-based. Particulars: 72 h. The procedure, abridged:
as §1

A short description of data set [9]: Antimigratory activity against mouse MAEC cell migration at 3 uM after 5 hrs by wound closure assay. It counts as functional. In short, it runs like this: (§2)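 Confluent MAEC monolayers wounded with a 1.0-mm wide micropipette tip, then incubated in fresh medium with test compound. Wounds photographed after 5 h and width calculated from digital images. Mean ± SD of 2–4 independent experiments; Student t test, p < 0.05 significant.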

For data set [10], the system named is MCF7. The experiment in a line: Cytotoxicity against human MCF7 cells at 100 uM after 3 days by coulter counter method. As to conditions: mcf7, 72 h. The data set is classed as cell-based. In short, it runs like this: as §1
Data set [11] can be described thus: Antimigratory activity against mouse MAEC cell migration at 10 uM after 5 hrs by wound closure assay. The data set is classed as functional. The procedure, abridged: as §2
Data set [12] in a line: Antiproliferative activity against human HMEC1 cells after 7 days by coulter counter method. The data set is classed as functional, cell-based. As to conditions: HMEC-1, 168 h.
Data set [13] has as its system HeLa. The experiment in a line: Antiproliferative activity against human HeLa cells after 4 days by coulter counter method. The data set is classed as functional, cell-based. Particulars: 96 h.
A short description of data set [14]: Cytotoxicity against bovine BAEC cells at 30 uM after 3 days by coulter counter method. It counts as cell-based, Bos taurus. As to conditions: cattle, 72 h. In short, it runs like this:
as §1

The subject of data set [15] is HMEC-1. As to the kind of experiment: Antiangiogenic activity in human HMEC1 cells assessed as inhibition of tube formation at 100 uM after 4 to 6 hrs by matrigel assay. The data set is classed as functional, cell-based. The procedure, abridged:
(§3)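 HMEC-1 (60,000 cells) seeded on matrigel (10 mg/mL) after 30 min gelling at 37 °C, in DMEM containing test compound; after 4–6 h cells photographed and tubes scored 0 (none) to 3 (maximal, like untreated control). Mean ± SD of 2–4 independent experiments; Student t test, p < 0.05 significant.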

Data set [16] in a line: (§4) Antimigratory activity against mouse MAEC cell migration at 30 uM after 5 hrs by wound closure assay. It counts as functional. In short, it runs like this:
as §2

Data set [17] deals with MAEC. The experiment in a line: Antimigratory activity against mouse MAEC cell migration after 5 hrs by wound closure assay. The data set is classed as functional, cell-based. In short, it runs like this: as §2
Data set [18] relates to HMEC-1. As to the kind of experiment: Antiangiogenic activity in human HMEC1 cells assessed as inhibition of tube formation at 30 uM after 4 to 6 hrs by matrigel assay. It counts as functional, cell-based. The procedure, abridged: as §3
Data set [19] deals with HMEC-1. The experiment in a line: Antiangiogenic activity in human HMEC1 cells assessed as inhibition of tube formation after 4 to 6 hrs by matrigel assay. The data set is classed as functional, cell-based. In short, it runs like this:
as §3

The subject of data set [20] is HMEC-1. As to the kind of experiment: Antiangiogenic activity in human HMEC1 cells assessed as inhibition of tube formation at 10 uM after 4 to 6 hrs by matrigel assay. The data set is classed as functional, cell-based. The procedure, abridged: as §3
In data set [21] the target is Vascular endothelial growth factor receptor 2 (Homo sapiens, UniProt P35968). The experiment in a line: Inhibition of human recombinant VEGFR2 expressed in Sf9 insect cells assessed as inhibition of poly(Glu,Tyr) 4:1 substrate phosphorylation by radiometric assay. The procedure, abridged:
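Human recombinant GST-fusion VEGFR2 kinase, expressed in Sf9 cells and purified on GSH-agarose, with poly(Glu,Tyr) 4:1 as substrate; phosphorylation read radiometrically. Racemic trifluoroacetate salts tested at 10 concentrations (1 × 10−4 M to 3 × 10−9 M) to give IC50, run in singlicate by a contract lab.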

Data set [22] is filed under the species Gallus gallus. The experiment in a line: Antiangiogenic activity in chicken embryo chorioallantoic membrane model at 250 nmol/disc after 3 days. It counts as functional, tissue-based.
Data set [23] deals with MAEC. The data set is described as §4. It counts as functional. In short, it runs like this: as §2

Active and inactive are the calls of the source. The calls are words filed in the database; no cut-off is given here. A value given as a limit tells only on which side of the number the result lay.

Sequence of Vascular endothelial growth factor receptor 2 (P35968 whole entry, the tested form may be a part): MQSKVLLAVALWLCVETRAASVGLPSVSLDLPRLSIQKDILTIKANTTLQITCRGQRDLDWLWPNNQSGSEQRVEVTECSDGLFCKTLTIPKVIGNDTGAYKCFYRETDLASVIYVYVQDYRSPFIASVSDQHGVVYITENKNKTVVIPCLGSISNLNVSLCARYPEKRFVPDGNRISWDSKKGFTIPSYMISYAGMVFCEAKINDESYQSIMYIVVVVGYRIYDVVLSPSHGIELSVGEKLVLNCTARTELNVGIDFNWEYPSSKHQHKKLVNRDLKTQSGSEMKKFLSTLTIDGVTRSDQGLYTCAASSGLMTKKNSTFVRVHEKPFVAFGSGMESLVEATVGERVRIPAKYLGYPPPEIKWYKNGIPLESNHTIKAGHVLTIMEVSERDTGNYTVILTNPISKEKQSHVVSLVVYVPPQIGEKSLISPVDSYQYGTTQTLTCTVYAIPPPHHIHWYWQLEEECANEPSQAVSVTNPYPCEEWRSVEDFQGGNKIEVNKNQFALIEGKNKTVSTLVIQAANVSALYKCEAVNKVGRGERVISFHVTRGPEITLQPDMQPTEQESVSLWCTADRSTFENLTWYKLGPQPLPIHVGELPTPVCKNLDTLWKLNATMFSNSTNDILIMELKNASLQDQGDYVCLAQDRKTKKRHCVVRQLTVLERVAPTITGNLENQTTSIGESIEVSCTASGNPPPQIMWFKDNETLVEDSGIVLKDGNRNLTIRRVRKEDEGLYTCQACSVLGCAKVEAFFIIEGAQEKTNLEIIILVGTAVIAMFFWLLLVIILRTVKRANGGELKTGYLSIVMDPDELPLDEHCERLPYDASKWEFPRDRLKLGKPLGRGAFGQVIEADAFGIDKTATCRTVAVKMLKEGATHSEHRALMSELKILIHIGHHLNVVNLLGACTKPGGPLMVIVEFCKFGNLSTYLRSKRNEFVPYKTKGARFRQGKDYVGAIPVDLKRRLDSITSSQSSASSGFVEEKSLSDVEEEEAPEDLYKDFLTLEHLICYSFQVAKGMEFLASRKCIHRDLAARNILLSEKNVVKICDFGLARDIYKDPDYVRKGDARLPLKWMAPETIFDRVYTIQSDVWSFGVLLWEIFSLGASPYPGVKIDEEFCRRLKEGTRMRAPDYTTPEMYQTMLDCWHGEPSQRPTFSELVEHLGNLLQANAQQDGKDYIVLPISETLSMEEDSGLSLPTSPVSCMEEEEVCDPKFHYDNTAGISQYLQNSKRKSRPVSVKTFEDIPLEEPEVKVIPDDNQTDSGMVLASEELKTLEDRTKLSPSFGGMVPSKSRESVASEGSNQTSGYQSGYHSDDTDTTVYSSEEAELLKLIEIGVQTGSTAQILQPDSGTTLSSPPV

Take `CCOC(=O)C(=O)N(Cc1cccc(F)c1)c1ccc2c(c1)N(C)CC(C)(COc1ccc(C(=N)N)cc1)O2` (configuration not stated): the IC50 in data set [1] was found to be 18 µM; in data set [3], 6.5 µM; in [12] it was 7.7 µM; in data set [13] it was 20 µM. Moreover, the Activity result was “Toxic” in data set [2]; “Non-toxic” in data set [4]; “Toxic” in [5]; “Non-toxic” in [6]; “Non-toxic” in data set [7]; “Toxic” in [8]. For the same molecule, the Activity entry is “Toxic” in [10] and “Non-toxic” in [14]. In data set [9], the inhibition at 3 µM was greater than 40%. The inhibition at 10 µM in data set [11] was 50%.

Regarding `CCOC(=O)C(=O)N(Cc1cc(F)cc(F)c1)c1ccc2c(c1)OC(C)(CO)CN2C` (configuration not stated), the inhibition result in [15], in data set [18] and in [19] was “Active” throughout. Further, the IC50 is 60 µM in [1], 45 µM in [3], 89 µM in data set [12] and 44 µM in data set [13]. Further, the Activity result in [2], in data set [5], in [8] and in [10] was “Toxic” in each case. The inhibition at 30 µM in data set [16] is greater than 80%. For the same molecule, in data set [17], the inhibition result is “Dose-dependent effect”. The inhibition result in [20] was “inactive”. The molecule further yielded an inhibition at 10 µM in data set [11] greater than 40%.

Take `CN1CC(C)(COc2ccc(C(=N)N)cc2)Oc2ccc(N(CC(=O)O)Cc3cc(F)cc(F)c3)cc21` (racemic) [listing 1 of 2 here]: the inhibition entry in data set [21] is “Dose-dependent effect”.

On to `CN1CC(C)(COc2ccc(C(=N)N)cc2)Oc2ccc(N(CC(=O)O)Cc3cc(F)cc(F)c3)cc21` (racemic) [listing 2 of 2 here], for which the IC50 in data set [21] was found to be 22.5 µM.

On to `CCOC(=O)C(=O)N(Cc1cccc(F)c1)c1ccc2c(c1)N(C)CC(C)(COc1ccc(C(=N)N)cc1)O2` (racemic), for which the IC50 in [21] was found to be 80 µM.

Regarding `CCOC(=O)CN(Cc1ccc(F)c(F)c1)c1ccc2c(c1)N(C)CC(C)(COc1ccc(C(=N)N)cc1)O2` (configuration not stated), the inhibition result in [22], in data set [23] and in data set [18] was “Active” in each case. Besides, the IC50 in [1] was 4.1 µM; in data set [3], 3.9 µM; in data set [12], 4.2 µM; in data set [13], 4.8 µM. Further, the Activity entry in data set [2], in data set [4], in data set [5], in [6], in [7] and in [8] was “Toxic” throughout. Also, the Activity entry in data set [10] and in data set [14] was “Toxic” throughout. Moreover, the inhibition result in data set [17] is “Dose-dependent effect”. The inhibition entry in data set [20] is “inactive”. In addition, the inhibition at 10 µM in data set [11] stood at 50%.

As to `CCOC(=O)CN(Cc1ccc(F)cc1)c1ccc2c(c1)OC(C)(COc1ccc(C(=N)N)cc1)CN2C` (configuration not stated), the inhibition entry in [22] and in [18] was “Active” in each case. For the same molecule, the IC50 in data set [1] stood at 2.9 µM; in data set [3] it was 5.3 µM; in [12], 2.9 µM; in data set [13], 4 µM. In addition, the Activity entry in [2], in [4], in [5], in data set [6], in data set [7] and in data set [8] was “Toxic” in each case. Moreover, the Activity entry in [10] and in data set [14] was “Toxic” each time. Moreover, in data set [16], 30 µM produced 95% inhibition. In addition, the inhibition result in data set [17] is “Dose-dependent effect”. In addition, in [20], the inhibition entry is “inactive”. In data set [9], this molecule showed an inhibition at 3 µM of 41%. In [11], the inhibition at 10 µM amounted to 78%.

For the molecule `CCOC(=O)C(=O)N(Cc1cc(F)cc(F)c1)c1ccc2c(c1)OC(C)(COc1ccc(C(=N)N)cc1)CN2C` (configuration not stated), the inhibition result in [22] and in [23] was “Active” in each case. In addition, the IC50 in data set [1] was found to be 4.6 µM; in [3], 2.9 µM; in data set [12] it was 6.8 µM; in [13], 6.6 µM. Further, the Activity result in data set [2] was “Toxic”; in [4] it was “Non-toxic”; in data set [5] it was “Toxic”; in data set [6], “Non-toxic”; in data set [7], “Non-toxic”; in [8] it was “Toxic”. The Activity entry in data set [10] is reported as “Toxic”; in [14] it was “Non-toxic”. The inhibition entry in data set [17] and in data set [19] was “Dose-dependent effect” each time. Besides, the inhibition at 3 µM in data set [9] was greater than 40%. This molecule also had an inhibition at 10 µM in data set [11] of 50%.

As to `CCOC(=O)CN(Cc1cccc(F)c1)c1ccc2c(c1)OC(C)(COc1ccc(C(=N)N)cc1)CN2C` (configuration not stated), the inhibition result in data set [22], in data set [23] and in data set [18] was “Active” throughout. Moreover, the IC50 worked out at 4.1 µM in data set [1], 3.9 µM in [3], 2.6 µM in [12] and 4.5 µM in data set [13]. Also, the Activity entry in data set [2], in [4], in data set [5], in data set [6], in data set [7] and in [8] was “Toxic” each time. Moreover, the Activity entry in data set [10] and in [14] was “Toxic” throughout. In addition, the inhibition entry in [17] was “Dose-dependent effect”. In addition, the inhibition entry in [20] was “inactive”. 10 µM produced 50% inhibition in data set [11].

Consider `CCOC(=O)CN(Cc1ccc(F)cc1)c1ccc2c(c1)N(C)CC(C)(COc1ccc(C(=N)N)cc1)O2` (configuration not stated), for which the inhibition entry in [22], in data set [23] and in data set [18] was “Active” each time. The IC50 in [1] turned out to be 3.8 µM; in data set [3], 4.1 µM; in data set [12], 6 µM; in [13], 4.8 µM. The Activity result in [2], in [4], in data set [5], in [6], in [7] and in data set [8] was “Toxic” throughout. The Activity entry in [10] and in [14] was “Toxic” each time. Also, in [17], the inhibition entry is “Dose-dependent effect”. For the same molecule, the inhibition result in data set [20] was “inactive”. In data set [11], this molecule displayed an inhibition at 10 µM of 50%.

For the molecule `CCOC(=O)CN(Cc1cccc(F)c1)c1ccc2c(c1)N(C)CC(C)(COc1ccc(C(=N)N)cc1)O2` (configuration not stated), the inhibition entry in data set [22], in data set [23] and in data set [18] was “Active” each time. Further, the IC50 stood at 3.9 µM in data set [1], 4.2 µM in data set [3], 6 µM in [12] and 4.6 µM in [13]. In addition, the Activity result in [2], in data set [4], in data set [5], in data set [6], in data set [7] and in data set [8] was “Toxic” each time. Further, the Activity entry in [10] and in data set [14] was “Toxic” in each case. Further, in data set [17], the inhibition result was “Dose-dependent effect”. Further, in data set [20], the inhibition entry was “inactive”. This molecule displayed an inhibition at 3 µM in data set [9] greater than 40%. Also, in data set [11], at 10 µM the inhibition was 50%.

The term IC50 denotes the concentration needed to halve the response being measured. One may read the inhibition as how much of the control response was suppressed.

The values are drawn from ChEMBL document CHEMBL2216753, “Novel 1,4-benzoxazine and 1,4-benzodioxine inhibitors of angiogenesis” (Eur J Med Chem, 2012).
